The list is not random: actives were taken first. Their share in the collection is about 5.7%.
SKKanGAS inh: inhibitors of SKKanGAS S. pyogenes growth in kanamycin (SK-promoter or general growth effect). 300,000 compounds, 1.3% hits. inhibition, % at 7.5 µM. BacTiter-Glo, 6 h;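 active means mean replicate score, as percent of positive control median, at least 50; inconclusive means mean below 50 but one replicate at or above 50; inactive means mean and every replicate below 50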;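 further: strain carries kanamycin resistance gene driven by streptokinase promoter and grows in 40 µg/ml kanamycin; loss of luminescence reflects streptokinase promoter inhibition or plain growth inhibition; 0% = median of DMSO wells and 100% = positive control at its reference dose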
Calb FLC: C. albicans growth modulation with fluconazole; C. albicans CaCi-2 (fluconazole-resistant clinical isolate) + fluconazole, Alamar Blue growth, 48 h; growth inhibition, % (no concentration beside the values); 300,000 compounds, 0.57% hits;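 active means growth inhibition above about 58% in most replicates, limit read from the data, passing the limit was not always enough; inconclusive means exactly half the replicates above a set limit; inactive means most replicates below a set limit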;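 further: all wells also contain fluconazole at 8 µg/ml as a sub-toxic cotreatment; 0% = median of DMSO wells and 100% = median of geldanamycin control wells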
Beta cell apopt: beta cell apoptosis inhibition; INS-1E cytokine-induced death, ATP luminescence, 48 h; percent of positive-control rescue, neutral wells zero; AID 435005; 300,000 compounds, 0.8% hits; protection from apoptosis, % (no concentration beside the values);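 active means Every replicate reaches about 75%, or at least half do and their mean reaches it too, limit read from the data; inconclusive means At least half of replicates reach the limit but their mean does not; inactive means Under half of replicates reach the limit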;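 further: 0% = cytokine-treated negative control wells and 100% = positive control rescue; higher means more ATP so stronger rescue from cytokine killing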
Mdm2 MdmX PPI: disrupts the human Mdm2-MdmX interaction; inhibition, % at 8 µM; 330,000 compounds, 3% hits; AID 485346; SaOS-2 split-luciferase Mdm2/MdmX complementation, luminescence; O15151+Q00987;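 active means inhibition of at least 50% at 8 µM in the primary screen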
Target sequence (O15151 whole entry, looked up): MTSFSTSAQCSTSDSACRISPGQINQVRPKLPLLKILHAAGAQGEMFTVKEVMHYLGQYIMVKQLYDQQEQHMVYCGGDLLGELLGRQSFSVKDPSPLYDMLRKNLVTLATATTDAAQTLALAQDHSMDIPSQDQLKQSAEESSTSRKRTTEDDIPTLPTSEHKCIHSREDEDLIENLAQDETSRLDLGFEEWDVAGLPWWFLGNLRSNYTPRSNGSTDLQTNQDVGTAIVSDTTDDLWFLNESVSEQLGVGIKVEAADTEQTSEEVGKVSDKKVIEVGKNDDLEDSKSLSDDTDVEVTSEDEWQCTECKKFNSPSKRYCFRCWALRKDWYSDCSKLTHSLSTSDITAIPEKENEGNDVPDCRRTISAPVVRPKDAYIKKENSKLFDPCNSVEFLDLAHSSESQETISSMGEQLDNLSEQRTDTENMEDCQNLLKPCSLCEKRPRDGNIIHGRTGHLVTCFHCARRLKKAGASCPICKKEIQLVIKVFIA
Target sequence (Q00987 whole entry, looked up): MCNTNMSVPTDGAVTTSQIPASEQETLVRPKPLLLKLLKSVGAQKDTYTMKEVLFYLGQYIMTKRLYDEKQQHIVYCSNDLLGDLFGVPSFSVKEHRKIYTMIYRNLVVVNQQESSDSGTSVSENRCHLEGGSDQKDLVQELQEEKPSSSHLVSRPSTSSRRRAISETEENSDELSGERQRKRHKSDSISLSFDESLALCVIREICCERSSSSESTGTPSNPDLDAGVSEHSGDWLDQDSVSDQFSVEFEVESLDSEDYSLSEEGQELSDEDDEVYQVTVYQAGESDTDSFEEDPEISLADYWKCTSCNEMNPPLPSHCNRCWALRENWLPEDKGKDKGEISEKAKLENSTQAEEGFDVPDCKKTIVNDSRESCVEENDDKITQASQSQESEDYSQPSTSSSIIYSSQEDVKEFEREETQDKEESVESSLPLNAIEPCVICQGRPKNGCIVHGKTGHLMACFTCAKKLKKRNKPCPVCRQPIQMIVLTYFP
T cruzi inh: blocks replication of Trypanosoma cruzi; AID 1885; T. cruzi beta-gal in NIH3T3, luminescence, 90 h; inhibition, % (no concentration beside the values); 300,000 compounds, 1.4% hits;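 active means mean inhibition across valid replicates above about 55%, limit read from the data; inconclusive means mean below that limit but half or more replicates reach it; inactive means mean below it, under half of replicates reach it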;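 further: signal also drops with host cell toxicity which is not excluded here; 0% = plate median of DMSO wells and 100% = zero luminescence signal; higher percent means less beta-gal luminescence so fewer parasites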
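Assay system: NIH/3T3 fibroblasts plus reporter T. cruzi. Amount: NIH/3T3 cells, 5,000 per well. Buffer or medium: DMEM, 2% fetal bovine serum. Doses: compound pinned at 50 nL/well, DMSO. Schedule: ≥90 h infection period, 3 h prior cell attachment. Signal: luminescent β-galactosidase signal after 60 min lysis. Read-out: parasite load inhibition, %.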
CSC inhib: blocks cancer stem cells. cancer stem cell-like cells viability, luminescence. inhibition, % at 7.5 µM. 300,000 compounds, 1.1% hits. AID 2717; in the data active means inhibition above about 75%; inconclusive means no clear call, values can overlap the other calls; tested in HMLE shEcad cells
Mdm2-MdmX conf: human Mdm2/MdmX binding inhibition, confirmed | inhibition, % at 8 µM | 10,000 compounds, 55% hits | luminescent assay | AID 489028 | shares compounds with Mdm2 MdmX PPI; in the data active means inhibition above about 40%
FLuc counter: counter-screen for Mdm2/MdmX inhibitors: full-length luciferase | AID 504607 | SaOS-2 full-length luciferase counterscreen, luminescence | inhibition, % at 8 µM | 6,200 compounds, 77% hits | shares compounds with Mdm2 MdmX PPI;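 active means mean inhibition at 8 µM reaching about 37%, which flags the compound as non-specific, limit read from the data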;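 further: p53-null SaOS-2 cells with luciferase driven by a doxycycline-inducible promoter; compound on cells about two nights before reading with doxycycline added after day one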
An asterisk follows results filed as active.

For CCc1ccc2c(c1)C(c1cccs1)=NNC(c1cccnc1)=N2 the results were SKKanGAS inh 6, Calb FLC 15, Beta cell apopt -5, Mdm2 MdmX PPI 7, T cruzi inh 3 and CSC inhib -12.
`NC(=O)C1CCN(c2nc3c(S(=O)(=O)c4ccccc4)nnn3c3ccccc23)CC1` gave SKKanGAS inh 2, Calb FLC -1, Beta cell apopt -1, Mdm2 MdmX PPI 9, T cruzi inh -4 and CSC inhib -9.
Screening COc1ccc(/C=N\NC(=O)c2sccc2C)cc1Cn1nc(C)cc1C returned SKKanGAS inh -2, Calb FLC -3, Beta cell apopt -6, Mdm2 MdmX PPI 59*, T cruzi inh 21, CSC inhib 9, Mdm2-MdmX conf 64* and FLuc counter 73*.
Screening CCOc1cc(-c2c(C#N)c(N)nc3c2CCc2ccccc2-3)ccc1O returned SKKanGAS inh 4, Calb FLC 37, Beta cell apopt 7, Mdm2 MdmX PPI 81*, T cruzi inh 21, CSC inhib 0, Mdm2-MdmX conf 79* and FLuc counter 51*.
Screening COc1ccc(NS(=O)(=O)c2ccc(-c3coc(C)n3)cc2)cc1 returned SKKanGAS inh 2, Calb FLC 48, Beta cell apopt 5, Mdm2 MdmX PPI 19, T cruzi inh 14 and CSC inhib 9.
For CN(Cc1ccc(C#CCCO)cc1)CC1CCCN(CCc2ccc(Cl)cc2)C1 (stereo not drawn) the results were SKKanGAS inh 3, Calb FLC -13, Mdm2 MdmX PPI 29, T cruzi inh 35 and CSC inhib -9.
N/C(Cc1ccc([N+](=O)[O-])cc1)=N\OC(=O)c1ccc2ccccc2c1 was read as SKKanGAS inh -11, Calb FLC -4, Beta cell apopt 0, Mdm2 MdmX PPI 88*, T cruzi inh -6, CSC inhib 1, Mdm2-MdmX conf 40 and FLuc counter 61*.
`Cc1ccc(-c2nn3c(C)nnc3s2)cc1NCc1c(F)cccc1Cl` gave SKKanGAS inh -11, Calb FLC 5, Beta cell apopt 24, Mdm2 MdmX PPI 81*, T cruzi inh 20, CSC inhib 39, Mdm2-MdmX conf 66* and FLuc counter 57*.
For Cc1ccc(SC[C@H](Cc2ccccc2)N2CC[C@@H](NC(=O)OCc3ccccc3)CCC2=O)cc1 the results were SKKanGAS inh 17, Calb FLC 1, Beta cell apopt 6, Mdm2 MdmX PPI 20, T cruzi inh 31 and CSC inhib 27.
For Cn1c(C(=O)N2CCN(c3ccc(Cl)cc3)CC2)cc2c(=O)[nH]c3ccccc3c21 the results were SKKanGAS inh 22, Calb FLC 8, Beta cell apopt -7, Mdm2 MdmX PPI 25, T cruzi inh 30 and CSC inhib 11.
Cn1c(C(=O)N2CCN(c3nc4ccccc4s3)CC2)cc2sccc21 was read as SKKanGAS inh 8, Calb FLC -3, Beta cell apopt -13, Mdm2 MdmX PPI -12 and T cruzi inh 2.
For CCc1cccc(NC(=O)C2CCN(c3ncnc4sc(C)c(C)c34)CC2)c1 the results were Beta cell apopt 4, Mdm2 MdmX PPI 17 and CSC inhib 37.
`COc1ccccc1NC(=O)N1CCC(c2nc3cc(C)c(C)cc3[nH]2)CC1` gave SKKanGAS inh 4, Calb FLC -3, Beta cell apopt 15, Mdm2 MdmX PPI 57*, T cruzi inh 41, CSC inhib 67, Mdm2-MdmX conf 70* and FLuc counter 72*.
For COc1ccc(Nc2ccc3c(c2)=NC2(CCCCC2)[N+]=3[O-])cc1 the results were SKKanGAS inh 7, Calb FLC 76, Beta cell apopt 104*, Mdm2 MdmX PPI 100*, T cruzi inh 58*, CSC inhib 52, Mdm2-MdmX conf 59* and FLuc counter 39*.
For NC1=NC(=Nc2ccccc2)c2ccccc21 the results were SKKanGAS inh 4, Calb FLC 2, Beta cell apopt -3, Mdm2 MdmX PPI 25, T cruzi inh -1 and CSC inhib 6.
`COc1ccccc1Nc1nc(NCC(C)C)nc(N)c1[N+](=O)[O-]` gave SKKanGAS inh 1, Calb FLC 12, Mdm2 MdmX PPI 62*, T cruzi inh 17, CSC inhib 24, Mdm2-MdmX conf 47* and FLuc counter 59*.
For CCCCC(=O)NC(c1cccs1)c1cc(Cl)c2cccnc2c1O (stereo not drawn) the results were SKKanGAS inh 67*, Calb FLC inconclusive, Beta cell apopt 94*, Mdm2 MdmX PPI 85*, T cruzi inh inconclusive, CSC inhib 120*, Mdm2-MdmX conf 75* and FLuc counter 28.
`C=CCn1c(SCn2nnc3ccccc3c2=O)nc2scc(-c3cccs3)c2c1=O` gave SKKanGAS inh 4, Calb FLC -2, Beta cell apopt 3, Mdm2 MdmX PPI 13, T cruzi inh 15 and CSC inhib 48.
Screening Cn1c(=O)c2c(nc(Oc3ccc4ccccc4c3)n2C)n(C)c1=O returned SKKanGAS inh -5, Calb FLC -10, Beta cell apopt -4, Mdm2 MdmX PPI 52*, T cruzi inh -12, CSC inhib 6, Mdm2-MdmX conf 62* and FLuc counter 34.
`COC(=O)C1=C(O)/C(=C\c2ccc(OCC(=O)Nc3ccc(OC)cc3)cc2)N=C1C` gave SKKanGAS inh 3, Calb FLC 3, Beta cell apopt -4, Mdm2 MdmX PPI -16, T cruzi inh -12 and CSC inhib -25.
For C#CCOCCOCCOCCNc1nc(N2CCN(C(=O)CCCCCCCCCCNC(=O)[C@@H](CCSC)n3cc(CCO)nn3)CC2)nc(N2CCN(C(=O)CCCCCCCCCCNC(=O)[C@H](CCCN=C(N)N)n3cc(C[C@@H](C)CC)nn3)CC2)n1 the results were Beta cell apopt 43, Mdm2 MdmX PPI -5 and CSC inhib 67.
For COc1ccc(-c2cc3c(=O)n(CC(=O)Nc4cccc(Cl)c4)ncn3n2)cc1 the results were SKKanGAS inh -3, Calb FLC -4, Beta cell apopt 3, Mdm2 MdmX PPI 0, T cruzi inh 8 and CSC inhib 6.
Screening Cc1ccc(CNC(=O)Cc2ccc(NC3=NC4CS(=O)(=O)CC4S3)cc2)cc1 (stereo not drawn) returned SKKanGAS inh 0, Calb FLC 0, Beta cell apopt 1, Mdm2 MdmX PPI 10, T cruzi inh -2 and CSC inhib -7.
Screening CCCCN(C)CCCNC(=O)c1cn(CC)c2ccc(S(=O)(=O)N3CCc4ccccc4C3)cc2c1=O returned SKKanGAS inh 4, Calb FLC -3, Beta cell apopt -1, Mdm2 MdmX PPI 54*, T cruzi inh 53 and Mdm2-MdmX conf 24.
